What was measured:
HepG2 cells = format: cell-based, human; conditions: 2 hours, DOX equivalent 30 μg/mL
Procedure, shortened: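 HepG2 cells in DMEM/10% FBS, 37°C, […], exposed 2 h at 37°C to free or liposomal drug at 30 μg/mL DOX equivalent. Confocal: 7 × 10^4 cells/well on cover glass, 50% confluence, PBS-washed, paraformaldehyde-fixed, Triton-permeabilised, DAPI-stained, ex/em 488/560 nm. Flow: 80% confluence, ex 488/em 575 nm, drug-free cells as reference, n = 3. Competition: 100 mM Gal stock added before liposomes.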

[1] = Pharmacokinetic studies in rats; format: in vivo, Sprague Dawley rats; conditions: at 4 hours postinjection, DOX equivalent dose 10 mg/kg
Procedure, shortened: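 Sprague Dawley rats, 5 per group, given 10 mg/kg DOX equivalent. Jugular blood drawn 10 min to 8 h, plasma spun off immediately. Salicylic acid internal standard added, then perchloric acid precipitation. Supernatant run on C18 HPLC in NH4H2PO4 (0.01 mol/L)-acetonitrile-acetic acid (76:24:0.4) at 1.0 mL/min, 233 nm, 40°C. Two-compartment pharmacokinetic modelling.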

[2] = In vivo biodistribution study; parameters: species or system Kunming mice; conditions: mice, intravenous, DOX equivalent 5 mg/kg; heart, spleen, lung, kidney

What does the source list for `COc1cccc2c1C(=O)c1c(O)c3c(c(O)c1C2=O)C[C@@](O)(C(=O)CO)C[C@@H]3O[C@H]1C[C@H](N)[C@H](O)[C@H](C)O1` [Free DOX, doxorubicin]?
Cellular uptake of DOX (fluorescence) (HepG2 cells): most intense intracellular fluorescence; Plasma concentration of DOX [1]: 180 ng/mL; DOX fluorescence in other organs [2]: fluorescence was also observed in the heart, spleen, and kidney

— publication PMC3746791 (International Journal of Nanomedicine, 2013)
